Experimental data reported in paper PMC3553987 (Nucleic Acids Research, 2012).

What was measured:
P-STAT1 = target: T1, P-STAT1 (Homo sapiens, UniProt P42224); experiment: TIRF-PBM: inhibition of P-STAT1 equilibrium binding to DNA array; details: 20 µM compound, 50 nM P-STAT1
T1 sequence (P42224 1-750): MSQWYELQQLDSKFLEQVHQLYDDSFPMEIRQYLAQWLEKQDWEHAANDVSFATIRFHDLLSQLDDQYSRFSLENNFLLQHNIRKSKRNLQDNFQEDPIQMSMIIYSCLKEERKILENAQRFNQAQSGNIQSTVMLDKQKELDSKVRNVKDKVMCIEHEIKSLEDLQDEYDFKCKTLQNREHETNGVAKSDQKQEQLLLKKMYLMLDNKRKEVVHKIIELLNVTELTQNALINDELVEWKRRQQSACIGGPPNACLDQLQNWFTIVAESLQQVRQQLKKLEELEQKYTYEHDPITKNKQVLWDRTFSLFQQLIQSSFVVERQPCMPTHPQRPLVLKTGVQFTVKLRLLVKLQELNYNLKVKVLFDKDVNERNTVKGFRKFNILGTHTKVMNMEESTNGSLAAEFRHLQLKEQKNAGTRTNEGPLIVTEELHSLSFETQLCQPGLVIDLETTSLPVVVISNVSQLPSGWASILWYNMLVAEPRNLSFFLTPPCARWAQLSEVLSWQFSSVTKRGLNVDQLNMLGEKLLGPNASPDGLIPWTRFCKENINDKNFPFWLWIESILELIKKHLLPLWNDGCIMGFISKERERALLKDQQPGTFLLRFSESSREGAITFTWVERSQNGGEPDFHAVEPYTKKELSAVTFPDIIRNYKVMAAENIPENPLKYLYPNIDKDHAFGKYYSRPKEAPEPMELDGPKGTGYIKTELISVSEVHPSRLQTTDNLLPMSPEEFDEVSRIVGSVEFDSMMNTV
Procedure, shortened: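 Phosphorylated STAT1 (50 nM), amine-labelled with DyLight dyes, with test compound (20 μM final, from 5 mM DMSO stock). Flowed >30 min at 25°C over dsDNA hydrogel microarray; TIRF read, 20 s exposures. Intensities from 5–10 replicate spots, binned as GAS palindrome with 3-nt spacer, half-GAS, or absent/misspaced GAS.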

STAT3 = details: STAT3, at this concentration (20 µM), in cells and in vivo; cited from earlier work
Myc/Max [1] = target: Myc/Max (Homo sapiens, UniProt P01106); experiment: TIRF-PBM: inhibition of Myc/Max equilibrium binding to DNA array; details: 50 μM Mycro3, 10 nM Myc/Max
Sequence of Myc/Max (Homo sapiens, UniProt P01106) (P01106 whole entry): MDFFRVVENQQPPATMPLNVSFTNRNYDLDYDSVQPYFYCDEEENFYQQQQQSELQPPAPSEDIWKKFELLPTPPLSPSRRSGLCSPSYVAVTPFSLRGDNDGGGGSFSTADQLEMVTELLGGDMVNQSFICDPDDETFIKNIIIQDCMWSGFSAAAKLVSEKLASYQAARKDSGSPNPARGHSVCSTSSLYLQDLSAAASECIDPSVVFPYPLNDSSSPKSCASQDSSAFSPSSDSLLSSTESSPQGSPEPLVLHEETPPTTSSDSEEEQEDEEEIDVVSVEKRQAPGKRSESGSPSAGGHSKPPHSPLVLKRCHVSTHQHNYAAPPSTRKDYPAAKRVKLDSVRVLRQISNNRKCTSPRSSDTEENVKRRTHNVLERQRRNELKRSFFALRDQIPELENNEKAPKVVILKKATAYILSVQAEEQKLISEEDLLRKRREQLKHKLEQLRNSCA
Procedure, shortened: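 DyLight-labelled Myc/Max (His-tagged c-Myc and Max expressed separately in E. coli, then denatured and renatured together) with test compound (5 mM DMSO stock, 50 μM final). Equilibrium intensity from 5–10 replicate spots; E-box consensus vs mutated/absent bins compared by two-tailed t-test with Welch's correction.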

Myc/Max [2] = details: read-out: reported IC50; obtained with a cognate-binding site; cited from earlier work

| adjusted binding intensity at 'Half Sites' (P-STAT1) | adjusted binding intensity at 'Poor Affinity' sites (P-STAT1) | average adjusted binding intensity at 'High Affinity' sites, % of the no-inhibitor control (P-STAT1) | fold reduction in binding at 'High Affinity' sites (P-STAT1) | Myc/Max binding intensity at 'high affinity' sites, % signal (Myc/Max [1]) | Myc/Max binding signal at weaker affinity sites (Myc/Max [1]) | Compound | DNA binding, % of normal activity (STAT3) | IC50 (Myc/Max [2]) |
| --- | --- | --- | --- | --- | --- | --- | --- | --- |
| 59.4 ± 15.5% | 42.4 ± 13.1% | 12.6 ± 4.9% | ~8 fold |  |  | CC(=O)c1cccc2c1C(=O)c1cccc(O)c1C2=O [LLL3] | ~40% |  |
|  |  |  |  | 68.5 ± 10.6% | 66.2 ± 23.7% | CCOC(=O)c1cnn(-c2ccccc2)c1NC(=O)c1cc2nc(-c3ccco3)cc(C(F)(F)Cl)n2n1 [Mycro3] |  | 40 ± 13 µM |
